From ChEMBL document CHEMBL1122149, “Beta-carbolines: synthesis and neurochemical and pharmacological actions on brain benzodiazepine receptors” (J Med Chem, 1982)

target: T1, GABA-A receptor; anion channel (Rattus norvegicus) (UniProt O09028+P15431+P18506+P18508+P19969+P20236+P23574+P23576+P28471+P28473+P30191+P62813+P63079+P63138+Q91ZM7+Q9ES14); assay: Hill coefficient for inhibition of ~2 nM [3H]diazepam binding to GABA-A benzodiazepine receptor of rat cerebral cortical membrane
Procedure, shortened: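 Rat cerebral cortex tissue was homogenized in 100 volumes of 50 mM Tris-HCl pH 7.4 and washed three times by centrifugation at 20000g. […] Hill coefficients came from least mean squares regression of the inhibition curves.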

SMILES	Hill coefficient
CC(=O)c1cc2c3ccccc3nc-2c[nH]1	0.73
O=C(O)c1cc2c3ccccc3nc-2c[nH]1	0.72
OCc1cc2c3ccccc3nc-2c[nH]1	0.93
O=Cc1cc2c3ccccc3nc-2c[nH]1	0.93
COC(=O)c1cc2c(cn1)[nH]c1ccccc12 [BETA-CCM]	0.7

target: T1, GABA-A receptor; anion channel (Rattus norvegicus)

SMILES	Hill coefficient
CCOC(=O)c1cc2c(cn1)[nH]c1ccccc12	0.74

target: GABA-A receptor; anion channel; assay: In vitro inhibition of [3H]diazepam binding to benzodiazepine receptor in rat cerebral cortical membrane; assay type: cell membranes

SMILES	Ki [µM]
O=C(O)c1cnc2ccccc2c1	> 100
C1=Cc2c([nH]c3ccccc23)CN1	> 100
CCc1nc(C(=O)OC)cc2c1[nH]c1ccccc12	7.54
Cc1nccc2c1[nH]c1ccccc12 [HARMAN]	12.4
CCC1NC(C(=O)OC)Cc2c1[nH]c1ccc(O)cc21 (stereo in doubt; 14a+14b)	39
CC(=O)c1cc2c3ccccc3nc-2c[nH]1	0.058
CCOC(=O)c1cc2c(cn1)[nH]c1ccccc12	0.0011
O=C(O)c1cc2c3ccccc3nc-2c[nH]1	24
Oc1cc2c(cc1O)CNCC2	> 100
CCC1NC(C(=O)OC)Cc2c1[nH]c1ccc(O)cc21 (stereo in doubt; 14a)	> 100
O=C(O)C1Cc2ccccc2CN1 (configuration not stated)	> 100
c1ccc2c(c1)[nH]c1cnccc12 [NORHARMANE]	1.62
COC(=O)C1Cc2c([nH]c3ccccc23)C(c2ccccc2)N1 (stereo in doubt; 49)	54
COC(=O)C1Cc2c([nH]c3ccccc23)C(CO)N1 (stereo in doubt; 17)	5
CCC1NC(C(=O)OC)Cc2c1[nH]c1ccccc21 (configuration not stated)	> 100
O=C(O)C1Cc2c([nH]c3ccccc23)C(c2ccccc2)N1 (configuration not stated)	6.11
OCc1cc2c3ccccc3nc-2c[nH]1	1.47
CN(C)CCc1c[nH]c2ccccc12	> 100
CCC1NC(C(=O)OC)=Cc2c1n(C)c1ccccc21 (configuration not stated)	> 100
COC(=O)c1cc2c(cn1)[nH]c1ccc(O)cc12	0.00266
O=Cc1cc2c3ccccc3nc-2c[nH]1	0.0623
COC(=O)c1cc2ccccc2cn1	13.2
CCCOC(=O)c1cc2c(cn1)[nH]c1ccccc12	0.001

SMILES	Ki [µM]
O=Cc1ccccn1 [2-PYRIDINECARBOXALDEHYDE]	> 100
c1ccc2cnccc2c1 [ISOQUINOLINE]	> 100
CC(O)c1cc2c3ccccc3nc-2c[nH]1 (configuration not stated)	3.16
O=Cc1cnc2ccccc2c1	> 100
Oc1ccc2[nH]c3c(c2c1)C=CNC3	> 100
COC(=O)C1CC2=C(C(c3ccccc3)N1)N(C)c1ccccc1C2 (configuration not stated)	> 100
COC(=O)c1cc2c3ccccc3n(C)c2cn1	> 50
CC(=O)c1ccccn1	> 100
COC(=O)C1Cc2c([nH]c3ccccc23)C(c2ccccc2)N1 (stereo in doubt; 60)	174
COC(=O)c1cc2c([nH]c3ccccc32)c(-c2ccccc2)n1	3.89
COC(=O)C1Cc2c([nH]c3ccccc23)C(CO)N1 (stereo in doubt; 18)	0.51
CN1C=Cc2c([nH]c3ccccc23)C1	> 100
COc1ccc2[nH]c3c(c2c1)C=CNC3	> 500
COC(=O)c1cnc2ccccc2c1	> 100
CN(C)CCc1c[nH]c2ccc(O)cc12 [BUFOTENINE]	> 100
COC(=O)C1Cc2ccccc2CN1 (configuration not stated)	> 100
O=Cc1cccnc1 [NICOTINALDEHYDE]	> 100
COC(=O)c1cc2c(cn1)[nH]c1ccccc12 [BETA-CCM]	0.00105
COC(=O)C1Cc2c([nH]c3ccc(O)cc23)CN1 (configuration not stated)	0.573
COC(=O)C(Cc1c[nH]c2ccccc12)N(C)C (configuration not stated)	> 100
COC(=O)C1Cc2c([nH]c3ccccc23)C(C)N1 (configuration not stated)	> 50
COc1cc2c(cc1OC)CNCC2	> 100
COC(=O)C1=Cc2c([nH]c3ccccc23)C(c2cccnc2)N1 (configuration not stated)	6.25
